One assay concerns the target Acetylcholinesterase (Electrophorus electricus, UniProt O42275). The assay is described as follows: Inhibition of Electrophorus electricus AChE using acetylthiocholine iodide as substrate preincubated for 15 mins followed by substrate addition and measured after 4 mins by Ellman's method. In general terms: DTNB colorimetry detects thiols as they appear.
Assay [1] addresses T1, Cholinesterase (Equus caballus, UniProt P81908). The assay is described as follows: Inhibition of equine serum BuChE using butyrylthiocholine chloride as substrate preincubated for 15 mins followed by substrate addition and measured after 4 mins by Ellman's method. The format is cell-free.
For assay [2], the target named is Cholinesterase (Equus caballus) (UniProt P81908). Nature of the assay: Inhibition of equine serum BuChE at 10 uM using butyrylthiocholine chloride as substrate preincubated for 15 mins followed by substrate addition and measured after 4 mins by Ellman's method. The conditions noted are these: time 19.0 min. Type of assay: cell-free.
Assay [3] deals with Acetylcholinesterase (Electrophorus electricus) (UniProt O42275). Nature of the assay: Inhibition of Electrophorus electricus AChE at 100 uM using acetylthiocholine iodide as substrate preincubated for 15 mins followed by substrate addition and measured after 4 mins by Ellman's method. As to conditions: time 19.0 min.
Assay [4] has as its target Cholinesterase (Equus caballus) (UniProt P81908). The assay is described as follows: Inhibition of equine serum BuChE at 100 uM using butyrylthiocholine chloride as substrate preincubated for 15 mins followed by substrate addition and measured after 4 mins by Ellman's method. Type of assay: cell-free.
The target of assay [5] is T1, Cholinesterase. Nature of the assay: Non-Competitive inhibition of equine serum BuChE using varying concentrations of butyrylthiocholine iodide as substrate by Lineweaver-burk plot analysis. The format is cell-free. A digest of the protocol: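 Equine serum BuChE kinetics by the Ellman read-out with butyrylthiocholine at 0.025–2.0 mM. Run without inhibitor and with inhibitor at 0.5 and 1.0 µM. Reciprocal initial rate was plotted against reciprocal substrate concentration (Lineweaver-Burk) to assign the inhibition mode.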

The structures appear in SMILES notation.

Acetylcholinesterase (Electrophorus electricus), sequence (O42275 24-633 limits assumed): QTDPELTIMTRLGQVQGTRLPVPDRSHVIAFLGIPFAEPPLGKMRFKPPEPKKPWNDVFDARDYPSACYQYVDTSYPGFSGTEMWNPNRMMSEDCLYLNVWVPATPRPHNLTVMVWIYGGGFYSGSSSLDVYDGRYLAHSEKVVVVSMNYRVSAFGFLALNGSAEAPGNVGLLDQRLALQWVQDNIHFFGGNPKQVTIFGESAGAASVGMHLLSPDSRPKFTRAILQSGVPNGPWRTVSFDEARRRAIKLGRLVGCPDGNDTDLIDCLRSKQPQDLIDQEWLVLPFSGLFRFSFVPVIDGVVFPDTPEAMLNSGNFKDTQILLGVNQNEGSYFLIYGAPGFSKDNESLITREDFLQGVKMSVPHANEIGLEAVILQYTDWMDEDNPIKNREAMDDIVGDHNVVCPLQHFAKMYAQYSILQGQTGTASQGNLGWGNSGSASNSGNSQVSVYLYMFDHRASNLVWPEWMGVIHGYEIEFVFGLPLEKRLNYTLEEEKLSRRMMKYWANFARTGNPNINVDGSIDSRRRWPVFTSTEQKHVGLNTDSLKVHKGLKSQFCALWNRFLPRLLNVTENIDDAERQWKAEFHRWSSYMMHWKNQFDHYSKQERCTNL
T1 sequence (P81908 whole entry): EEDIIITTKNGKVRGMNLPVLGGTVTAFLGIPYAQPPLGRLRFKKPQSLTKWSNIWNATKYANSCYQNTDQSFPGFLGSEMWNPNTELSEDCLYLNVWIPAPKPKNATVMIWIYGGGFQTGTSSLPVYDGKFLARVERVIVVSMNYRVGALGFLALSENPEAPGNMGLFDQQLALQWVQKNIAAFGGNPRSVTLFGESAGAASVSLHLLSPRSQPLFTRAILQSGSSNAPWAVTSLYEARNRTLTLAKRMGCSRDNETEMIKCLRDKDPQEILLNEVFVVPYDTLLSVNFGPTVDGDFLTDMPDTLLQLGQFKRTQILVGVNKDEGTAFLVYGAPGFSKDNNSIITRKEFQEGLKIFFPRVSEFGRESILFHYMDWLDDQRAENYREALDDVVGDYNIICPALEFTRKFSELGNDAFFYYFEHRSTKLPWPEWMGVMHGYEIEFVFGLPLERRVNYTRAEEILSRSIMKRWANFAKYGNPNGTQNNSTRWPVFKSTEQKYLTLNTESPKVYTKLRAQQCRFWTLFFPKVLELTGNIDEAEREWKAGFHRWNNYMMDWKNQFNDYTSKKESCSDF
Cholinesterase (Equus caballus), sequence (P81908 whole entry): as above
Acetylcholinesterase, sequence (O42275 whole entry): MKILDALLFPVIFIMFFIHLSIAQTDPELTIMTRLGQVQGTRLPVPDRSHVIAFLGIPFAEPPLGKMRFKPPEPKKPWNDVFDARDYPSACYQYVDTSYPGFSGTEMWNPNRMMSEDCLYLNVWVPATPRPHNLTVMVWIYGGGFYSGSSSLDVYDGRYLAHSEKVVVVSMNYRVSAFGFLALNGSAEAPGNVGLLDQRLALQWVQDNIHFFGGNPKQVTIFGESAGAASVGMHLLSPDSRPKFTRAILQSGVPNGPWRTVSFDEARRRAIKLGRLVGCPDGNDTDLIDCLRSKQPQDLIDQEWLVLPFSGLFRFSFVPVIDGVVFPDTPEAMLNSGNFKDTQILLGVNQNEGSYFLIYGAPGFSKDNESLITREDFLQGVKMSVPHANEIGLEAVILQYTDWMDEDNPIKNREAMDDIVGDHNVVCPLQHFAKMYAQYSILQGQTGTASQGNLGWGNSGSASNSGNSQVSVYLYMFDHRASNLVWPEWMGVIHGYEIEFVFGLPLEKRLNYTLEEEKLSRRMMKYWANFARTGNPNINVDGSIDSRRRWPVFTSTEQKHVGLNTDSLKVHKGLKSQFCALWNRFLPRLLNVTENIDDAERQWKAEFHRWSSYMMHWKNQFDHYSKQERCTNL

With `COc1ccc(C(=O)N/N=C/c2ccccc2OC(=O)N(C)C)cc1OC`, the IC50 (as a rule, the concentration that inhibits the measured activity by half) at Acetylcholinesterase is over 100 µM; against Cholinesterase [1], 0.31 µM. In addition, the figures for the inhibition in assay [2], in assay [3] and in assay [4] were 62.1%, 21.9% and 74%, respectively.
As to `COc1cc(C(=O)N/N=C/c2ccc(OC(=O)N(C)C)cc2)ccc1O`, the values for the IC50 on Acetylcholinesterase and on Cholinesterase [1] were over 100 µM and 21.9 µM, respectively. In addition, the inhibition (as a rule, the percentage by which the read-out fell short of the control) was determined as 44.6% in assay [2], 20.1% in assay [3] and 63.9% in assay [4].
Consider `COc1cc(/C=N/NC(=O)c2ccc(O)cc2)ccc1OC(=O)N(C)C`, for which the results for the IC50 on Acetylcholinesterase and against Cholinesterase [1] were over 100 µM and 0.94 µM, respectively. Moreover, the inhibition in assay [2] came to 68.4%; in assay [3], 23.6%; in assay [4] it was 73.4%.
Take `CN(C)C(=O)Oc1ccc(/C=N/NC(=O)c2cccc(O)c2)cc1`: the figures for the IC50 against Acetylcholinesterase and against Cholinesterase [1] were over 100 µM and 29.3 µM, respectively. The inhibition was 42.1% in assay [2], 9.65% in assay [3] and 75.2% in assay [4].
As to `COc1ccc(C(=O)N/N=C/c2ccc(OC(=O)N(C)C)c(OC)c2)cc1OC`, the IC50 on Acetylcholinesterase was over 100 µM; against Cholinesterase [1], 2.07 µM. Moreover, the inhibition was determined as 74.8% in assay [2], 24.7% in assay [3] and 78.5% in assay [4].
For the molecule `COc1cc(C(=O)N/N=C/c2ccccc2OC(=O)N(C)C)ccc1O`, the IC50 at Acetylcholinesterase was over 100 µM; against Cholinesterase [1], 0.07 µM. Also, the inhibition in assay [2] worked out at 73%; in assay [3] it was 24.9%; in assay [4] it was 77.8%. At Cholinesterase [5], the Ki (in general, a dissociation constant, usually derived from enzyme kinetics or from competition with a known ligand) was found to be 97 µM.
In the case of `CN(C)C(=O)Oc1ccccc1/C=N/NC(=O)c1cccc(O)c1`, the IC50 against Acetylcholinesterase is over 100 µM; on Cholinesterase [1], 0.56 µM. The inhibition in assay [2] worked out at 74.9%; in assay [3], 18.2%; in assay [4], 82%.
In the case of `CN(C)C(=O)Oc1ccc(/C=N/NC(=O)c2ccc(O)cc2)cc1`, the IC50 at Acetylcholinesterase and against Cholinesterase [1] was over 100 µM in each case. Moreover, the inhibition came out at 10.4% in assay [2], 11.7% in assay [3] and 31% in assay [4].
As to `COc1cc(/C=N/NC(=O)c2cccc(O)c2)ccc1OC(=O)N(C)C`, the IC50 against Acetylcholinesterase is over 100 µM; on Cholinesterase [1], 7.65 µM. Besides, the figures for the inhibition in assay [2], in assay [3] and in assay [4] were 50.1%, 19.9% and 62.2%, respectively.
For `CN(C)C(=O)Oc1ccccc1/C=N/NC(=O)c1ccc(O)cc1`, the IC50 was over 100 µM on Acetylcholinesterase and 0.18 µM at Cholinesterase [1]. The inhibition in assay [2] was 76.4%; in assay [3], 11.1%; in assay [4], 80.9%.
For the molecule `COc1cc(C(=O)N/N=C/c2ccc(OC(=O)N(C)C)c(OC)c2)ccc1O`, the figures for the IC50 at Acetylcholinesterase and against Cholinesterase [1] were over 100 µM and 9.98 µM, respectively. The results for the inhibition in assay [2], in assay [3] and in assay [4] were 57.3%, 29.2% and 49.7%, respectively.
As for `COc1ccc(C(=O)N/N=C/c2ccc(OC(=O)N(C)C)cc2)cc1OC`, the IC50 against Acetylcholinesterase and against Cholinesterase [1] was over 100 µM each time. Also, the results for the inhibition in assay [2], in assay [3] and in assay [4] were 11.4%, 28.3% and 37.8%, respectively.

Source of the values: ChEMBL document CHEMBL4680346, “Novel arylcarbamate-N-acylhydrazones derivatives as promising BuChE inhibitors: Design, synthesis, molecular modeling and biological evaluation” (Bioorg Med Chem, 2021).
